In ChEMBL document CHEMBL3352460, “Synthesis and biological evaluation of novel biaryl type α-noscapine congeners” (Bioorg Med Chem Lett, 2014):
Activity calls are given as the source filed them. The rule behind the calls is not given here.

How the values were obtained:
Assay type in all cases: functional, cell-based
MCF7 [1] = experiment: Antiproliferative activity against human MCF7 cells after 72 hrs by MTS assay; conditions: MCF7, 72 h
Outline: (§1)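 Cells grown in medium with L-glutamine, 10% fetal bovine serum and 1% penicillin/streptomycin, seeded at 5 × 10³ cells per well, then exposed for 72 h to a rising concentration series. Proliferation read by MTS reagent: 3 h incubation, absorbance at 490 nm. IC50 given as mean ± S.D. of three separate experiments.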

HeLa = experiment: Antiproliferative activity against human HeLa cells after 72 hrs by MTS assay; outline: as §1
A549 = experiment: Antiproliferative activity against human A549 cells after 72 hrs by MTS assay; conditions: A549, 72 h; outline: as §1
MCF7 [2] = experiment: Induction of apoptosis in human MCF7 cells assessed as fragmented nuclei at 25 uM after 72 hrs by DAPI staining-based fluorescence analysis
Outline: (§2)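 MCF-7 cells (2 × 10³) grown on poly-L-lysine-coated coverslips, treated at 25 µM for 72 h. Then fixed in cold methanol, washed in PBS, stained with DAPI and mounted. Nuclei imaged by fluorescence microscopy; apoptosis scored by nuclear condensation, membrane blebs and apoptotic bodies.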

MCF7 [3] = experiment: Induction of apoptosis in human MCF7 cells assessed as condensed chromatin at 25 uM after 72 hrs by DAPI staining-based fluorescence analysis; outline: as §2

Row | IC50 (MCF7 [1]) | IC50 (HeLa) | IC50 (A549) | SMILES | Activity (MCF7 [2]) | Activity (MCF7 [3])
1 | 16.6 µM | 8.9 µM | 31.6 µM | COc1ccc2c(c1OC)C(=O)O[C@@H]2[C@H]1c2c(c(-c3cccnc3)c3c(c2OC)OCO3)CCN1C |  | 
2 | 18.8 µM | 9 µM | 33.8 µM | CCOC(=O)c1cc(-c2c3c(c(OC)c4c2OCO4)[C@H]([C@H]2OC(=O)c4c2ccc(OC)c4OC)N(C)CC3)ccc1Cl | Active | Active
3 | 41.3 µM | 22.8 µM | 57.3 µM | COc1ccc2c(c1OC)C(=O)O[C@@H]2[C@H]1c2c(c(-c3ccc(C(F)(F)F)cc3)c3c(c2OC)OCO3)CCN1C |  | 
4 | 42.3 µM | 24 µM | 62.9 µM | COc1ccc2c(c1OC)C(=O)O[C@@H]2[C@H]1c2c(cc3c(c2OC)OCO3)CCN1C [NOSCAPINE] |  | 
5 | 17.8 µM | 9.2 µM | 32.6 µM | COc1ccc2c(c1OC)C(=O)O[C@@H]2[C@H]1c2c(c(-c3cccc(NC(C)=O)c3)c3c(c2OC)OCO3)CCN1C | Active | Active
6 | 34.3 µM | 20.3 µM | 42.7 µM | C=Cc1ccc(-c2c3c(c(OC)c4c2OCO4)[C@H]([C@H]2OC(=O)c4c2ccc(OC)c4OC)N(C)CC3)cc1 | Active | Active
7 | 40.7 µM | 21.2 µM | 53.1 µM | CCOC(=O)c1ccc(-c2c3c(c(OC)c4c2OCO4)[C@H]([C@H]2OC(=O)c4c2ccc(OC)c4OC)N(C)CC3)cc1 | Active | Active
